From the RNAGym collection of RNA variant scans (doi:10.1126/science.aae0568)
Fewer inactive variants are shown than the library holds.

B1: tRNA (parent)
chain: GUUCCGUUGGCGUAAUGGUAACGCGUCUCCCUCCUAAGGAGAAGACUGCGGGUUCGAGUCCCGUACGGAACG

Variants of: B1
Assay: yeast fitness relative to wild type (ratio to wild type); higher = fitter; tRNA-Arg(CCU), competitive growth, 37 C, YPD
Procedure, shortened: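 Variants of the tRNA-Arg(CCU) gene, chemically synthesised with a 3% per-site mutation rate at 69 sites, were placed at the native genomic locus in Saccharomyces cerevisiae. The pooled strains were competed in YPD at 37°C for 24 hours in six parallel replicates. Gene amplicons from the start population and from each end population were read by 100-nucleotide paired-end sequencing. Darwinian fitness relative to wild type came from changes in genotype frequencies; genotypes needed ≥ 100 starting reads, and estimates < 0.5 were set to 0.5.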

Question: With GUUCCGUUGGCGUAAUGGUAACGCGUGUCCCUCCUAAGGAGAAGACUGCAGGUUCGAGUGCCGUACGGAACG [C27G G50A C60G] as the variant, how does the yeast fitness read?
Answer: Its yeast fitness is 0.778.

Question: Which yeast fitness does the source give for GUUCCGUUGGCGUAAUGGUAACGCGUUUCCCUCCUACGGUGAUGACUGCGGGUUCGAGUCCCGUAUGGAACG [C27U A37C A40U A43U C66U] here?
Answer: The yeast fitness was 0.583.

Question: With GUUCCGUUGGCGUAAUGGUAACGCGUUUCCCUCCUGAGGAGCAGACUGUGGGUUCGAGUCCCGUACGGAACG [C27U A36G A42C C49U] as the variant, how does the yeast fitness read?
Answer: Its yeast fitness is 0.574.

Question: With GUUCCGUUGGCGUAAUGGUAACGCGUUUCCCUCCUAAGGGGAAAACUGCGGGUUCGAGUCCCGUACGGAACG [C27U A40G G44A] as the variant, how does the yeast fitness read?
Answer: Its yeast fitness is 0.513.

Question: For GUUCCGUUGGCGUAAUGGUAACGCGUUUCCCUCCUAAGGAGGAGACUGCGGGUUCGAGUCCCGUACGGAACG [C27U A42G], which yeast fitness is on record?
Answer: Its yeast fitness is 0.695.

Question: With GUUCCGUUGGCGUAAUGGUAACGCGUUUCCCUCCUAAGGGGAAGACUGCGGGUUCGAGUCCCGUACGGAACG [C27U A40G] as the variant, how does the yeast fitness read?
Answer: The yeast fitness was 0.834.

Question: With GUUCCGUUGGCGUAAUGGUAACGCGUUUCCCUCCUAAGGUGAAGACUGCGGGUUCGAGUCCCGUACGGAACG [C27U A40U] as the variant, how does the yeast fitness read?
Answer: Its yeast fitness is 0.925.

Question: With GUUCCGUUGGCGUAAUGGUAACGCGUGACCCUCCUAAGGAGAAGACUGCGGAUUUGAGUCCCGUACGGAACG [C27G U28A G52A C55U] as the variant, how does the yeast fitness read?
Answer: The yeast fitness was no more than 0.5.

Question: Which yeast fitness does the source give for GUUCCGUUGGCGUAAUGGUAACGCGUGUCCCUCCUAAGGAAAAGACUGCGGGUUCGGGUCCCGUACGGAACG [C27G G41A A57G] here?
Answer: Its yeast fitness is 0.746.

Question: For GUUCCGUUGGCGUAAUGGUAACGCGUUUCCCUCCUAAGGAGUAGACUGCGGGUUCGAGUCGCGUACGGAACG [C27U A42U C61G], which yeast fitness is on record?
Answer: Its yeast fitness is 0.545.

Question: With GUUCCGUUGGCGUAAUGGUAACGCGUUUCCCUCCUACGGAGAAGACUGCGGGUUCGAGUGCCGUGCGGAACG [C27U A37C C60G A65G] as the variant, how does the yeast fitness read?
Answer: Its yeast fitness is no more than 0.5.

Question: For GUUCCGUUGGCGUAAUGGUAACGCGUUUCCCUCCUAAGGAGGAGACUGCGGGUUCGAGUCCCGUACAGAACG [C27U A42G G67A], which yeast fitness is on record?
Answer: Its yeast fitness is 0.589.

Question: Which yeast fitness does the source give for GUUCCGUUGGCGUAAUGGUAACGCGUGUCCCUCCUAAGGAGAAGACUGCGGGUUCGAGUCCCAUACGGAACG [C27G G63A] here?
Answer: The yeast fitness was 0.665.

Question: Which yeast fitness does the source give for GUUCCGUUGGCGUAAUGGUAACGCGUGUCCCUCCUAAGGAGAAGACUGCGGGUUCGAGUCCCCUACGGAACG [C27G G63C] here?
Answer: The yeast fitness was 0.582.

Question: With GUUCCGUUGGCGUAAUGGUAACGCGUUUCCCUCCUAGGGAAAAGACUGCCGGUUCGAGUCCCGUACGGAACG [C27U A37G G41A G50C] as the variant, how does the yeast fitness read?
Answer: The yeast fitness was 0.649.

Question: For GUUCCGUUGGCGUAAUGGUAACGCGUGUCCCUCCUAAGAAGAAGACUGCGGGUUCGAGUCCCGUACGGAACG [C27G G39A], which yeast fitness is on record?
Answer: The yeast fitness was 0.615.

Question: For GUUCCGUUGGCGUAAUGGUAACGCGUGUCCCUCCUAAGGAGAAGACUGCGCGUUCGAGUCCCGUACGGAACG [C27G G51C], which yeast fitness is on record?
Answer: The yeast fitness was 0.78.

Question: Which yeast fitness does the source give for GUUCCGUUGGCGUAAUGGUAACGCGUGUCCCUCCUAAGGAGAAGACUGCAGGUUCCAGUCCCGUACGGAACG [C27G G50A G56C] here?
Answer: The yeast fitness was no more than 0.5.

Question: For GUUCCGUUGGCGUAAUGGUAACGCGUGUCCCUCCUAAGGAGAAGACUGCGGGUUCGAGUCCCGAACGGAACG [C27G U64A], which yeast fitness is on record?
Answer: Its yeast fitness is 0.665.

Question: Which yeast fitness does the source give for GUUCCGUUGGCGUAAUGGUAACGCGUGUCCCUCCUAAGGAAAAGACUGGGGGUUCCAGUCCCGUACGGAACG [C27G G41A C49G G56C] here?
Answer: Its yeast fitness is no more than 0.5.

Question: For GUUCCGUUGGCGUAAUGGUAACGCGUUUCCCUCCUCAGGAGAAGACUGCGGGUUCGAGUCCCGUACGGUACG [C27U A36C A69U], which yeast fitness is on record?
Answer: The yeast fitness was 0.646.

Question: Which yeast fitness does the source give for GUUCCGUUGGCGUAAUGGUAACGCGUUUCCCUCCUUAGGAGAAGACUGCGGGUUCGAGUCCCGUACGGCUCG [C27U A36U A69C A70U] here?
Answer: Its yeast fitness is no more than 0.5.

Question: Which yeast fitness does the source give for GUUCCGUUGGCGUAAUGGUAACGCGUUUCCCUCCUAAGGCGAAGAUUGCGGGUUCGAGUCCCGUACGGAACG [C27U A40C C46U] here?
Answer: The yeast fitness was 0.661.

Question: For GUUCCGUUGGCGUAAUGGUAACGCGUGUCCCUCCUAAGAAGAAGAUUGCGGGUUCGAGUCCCGUACGGAACG [C27G G39A C46U], which yeast fitness is on record?
Answer: The yeast fitness was 0.74.

Question: For GUUCCGUUGGCGUAAUGGUAACGCGUUUCCCUCCUAAGGGGAAAACUGCGGGUUUGAGUCCCGUACGGUACG [C27U A40G G44A C55U A69U], which yeast fitness is on record?
Answer: Its yeast fitness is no more than 0.5.

Question: Which yeast fitness does the source give for GUUCCGUUGGCGUAAUGGUAACGCGUUUCCCUCCUAAGGAGUAGACUGCGGGUUCGAGUCCUGUCCAGAACG [C27U A42U C62U A65C G67A] here?
Answer: The yeast fitness was no more than 0.5.

Question: Which yeast fitness does the source give for GUUCCGUUGGCGUAAUGGUAACGCGUUUCCCUCCUAGGGAGAAGACUGCGGGUUCGAGUCCCGUACGGACCG [C27U A37G A70C] here?
Answer: Its yeast fitness is 0.562.

Question: With GUUCCGUUGGCGUAAUGGUAACGCGUGUCCCUCCUAAGGAGAAGACUGCCGGUUCGAGUCCCGUACGGAACG [C27G G50C] as the variant, how does the yeast fitness read?
Answer: Its yeast fitness is no more than 0.5.

Question: For GUUCCGUUGGCGUAAUGGUAACGCGUGUCCCUCCUAAGGAGAAGACUACGGGUUCGAGGCCCGUACGGAACG [C27G G48A U59G], which yeast fitness is on record?
Answer: The yeast fitness was no more than 0.5.

Question: For GUUCCGUUGGCGUAAUGGUAACGCGUUUCCCUCCUACGGAGAAGACUGCGGGUUCCAGUCCCCCACGGAACG [C27U A37C G56C G63C U64C], which yeast fitness is on record?
Answer: The yeast fitness was no more than 0.5.

Question: Which yeast fitness does the source give for GUUCCGUUGGCGUAAUGGUAACGCGUGUCCCUCCUAAGGAGAAGACUGCGGGCUCAAGUCCCGUAUGGAACG [C27G U53C G56A C66U] here?
Answer: The yeast fitness was no more than 0.5.

Question: For GUUCCGUUGGCGUAAUGGUAACGCGUUUCCCUCCUACGGAGAAGACUGCGCGUUCGAGUCCCGUACUGAACG [C27U A37C G51C G67U], which yeast fitness is on record?
Answer: The yeast fitness was 0.543.

Question: For GUUCCGUUGGCGUAAUGGUAACGCGUUUCCCUCCUAUGGAGAAGACUGUGGGUUCGAGUCCCGUACGGAACG [C27U A37U C49U], which yeast fitness is on record?
Answer: Its yeast fitness is 0.549.

Question: Which yeast fitness does the source give for GUUCCGUUGGCGUAAUGGUAACGCGUGCCCCUCCUAAGGAGAAGACUGCGGGUUCGAGUCCCGUACGGAACG [C27G U28C] here?
Answer: The yeast fitness was 0.609.

Question: For GUUCCGUUGGCGUAAUGGUAACGCGUGGCCCUCCUAAGGAGAAGACUGCGGGUUCGAGUCCCGUACGGAACG [C27G U28G], which yeast fitness is on record?
Answer: The yeast fitness was 0.522.

Question: Which yeast fitness does the source give for GUUCCGUUGGCGUAAUGGUAACGCGUGUCCCUCCUAAGAAGAAGACUGCGGGUUCGAGUCCCGUAGGGAACG [C27G G39A C66G] here?
Answer: Its yeast fitness is 0.655.

Question: Which yeast fitness does the source give for GUUCCGUUGGCGUAAUGGUAACGCGUGUCCCUCCUAAGGAAAAGACUGCGGGUUCGAGUCCCGAACGGAACG [C27G G41A U64A] here?
Answer: The yeast fitness was 0.681.

Question: Which yeast fitness does the source give for GUUCCGUUGGCGUAAUGGUAACGCGUUUCCCUCCUAAGGGGAAGACUGCGGGUUCGAGUCCGGUACGAAACG [C27U A40G C62G G68A] here?
Answer: Its yeast fitness is no more than 0.5.
